# Experimental data collected from several papers.
# Protocols differ between the studies behind these lines.
# HTR2B: 5-hydroxytryptamine receptor 2B (HTR2B, Homo sapiens, UniProt P41595)
# Neuronal acetylcholine receptor; alpha3/beta4: Neuronal acetylcholine receptor; alpha3/beta4 (Rattus norvegicus, UniProt P04757+P12392)
SMILES,target,test,setting,endpoint,value
COC(=O)c1cc(N(C)C(=O)c2ccn3ncc(-c4ccc(C(=O)O)cc4)c3c2)ccc1Cl,"Rho-associated protein kinase 2 (ROCK2, Homo sapiens, UniProt O75116)","enzyme activity, inhibitor",,IC50,> 30 µM
CC(C)N(CCc1c[nH]c2cccc(OC(=O)CCCC(=O)O)c12)C(C)C,HTR2B,"ligand displacement, radioligand",,IC50,3.6 µM
Cc1cc(-c2ccccc2)nnc1NCCN1CCNCC1,HTR2B,"calcium signal, antagonist, fluorescence",,IC50,0.054 µM
COc1ccc2[nH]c3c(c2c1)CCN(C)CC3,Neuronal acetylcholine receptor; alpha3/beta4,"ion current, antagonist, two-electrode voltage clamp",oocytes,IC50,21.3 µM
Cn1ccc2cc3c(cc21)CCN3C(=O)Nc1cccnc1,HTR2B,"ligand displacement, radioligand",,Ki,0.0064 µM
O=S(=O)(O)c1ccc2c(N=Nc3c(O)ccc4ccccc34)cccc2c1,"Bcl-2-related protein A1 (Mus musculus, UniProt Q07440, C113S/P104K)","ligand displacement, FP",,IC50,32 µM
CNC(=O)c1ccc(-c2cnn3ccc(C(=O)N(C)c4ccc(Cl)c(C(=O)OC)c4)cc23)cc1,HTR2B,cell-free assay,,IC50,> 30 µM
CN(C)C(=N)N=C(N)N,"speB (Escherichia coli, UniProt P60651)","enzyme activity, inhibitor, absorbance",pH 6.5,Ki,1180 µM
COc1ccc2c3c([nH]c2c1)CCN(C)CC3,Neuronal acetylcholine receptor; alpha3/beta4,"ion current, antagonist, two-electrode voltage clamp",oocytes,IC50,31.4 µM
CC[C@H](C)[C@H](NC(C)=O)C(=O)N[C@@H](CCC(=O)O)C(=O)N[C@H](C(=O)N[C@H](C=O)CC(=O)O)[C@@H](C)O,"Caspase-4 (CASP4, Homo sapiens, UniProt P49662)","enzyme activity, inhibitor",,IC50,0.555 µM
